Laboratory results from ChEMBL document CHEMBL1155468, “Syntheses and evaluation of anticonvulsant profile and teratogenicity of novel amide derivatives of branched aliphatic carboxylic acids with 4-aminobenzensulfonamide” (J Med Chem, 2010).
Active and inactive are the calls of the source. The rule behind the calls is not given here.

Tests used:
[1] = tested on: Mus musculus; experiment: Anticonvulsant activity in CF1 albino mouse assessed as inhibition of subcutaneous pentylenetetrazole-induced seizures at 30 mg/kg, ip after 0.5 hrs; format: functional, organism-based; design: dose 30 mg/kg
Summary of the method: (§1)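 Adult male CF no. 1 albino mice (18-25 g) dosed ip with compound suspended in 0.5% methylcellulose (0.01 mL/g). Convulsant: pentylenetetrazol dissolved in 0.9% saline as a 0.85% solution for mice, given subcutaneously.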

[2] = tested on: Mus musculus; experiment: Anticonvulsant activity in CF1 albino mouse assessed as inhibition of subcutaneous pentylenetetrazole-induced seizures at 30 mg/kg, ip after 4 hrs; format: functional, organism-based; design: dose 30 mg/kg; summary of the method: as §1
[3] = tested on: Mus musculus; experiment: Anticonvulsant activity in CF1 albino mouse assessed as inhibition of subcutaneous pentylenetetrazole-induced seizures at 100 mg/kg, ip after 4 hrs; format: functional, organism-based; design: dose 100 mg/kg; summary of the method: as §1
[4] = tested on: Mus musculus; experiment: Teratogenic effect in SWV mouse assessed as resorptions at 325 mg/kg, ip administered on morning of day 8 of gestation; format: toxicity, organism-based; design: dose 325 mg/kg, route intraperitoneal; details: in vivo
[5] = tested on: Mus musculus; experiment: Teratogenic effect in SWV mouse assessed as resorptions at 164 mg/kg, ip administered on morning of day 8 of gestation; format: toxicity, organism-based; design: dose 164 mg/kg, route intraperitoneal; details: in vivo
[6] = tested on: Mus musculus; experiment: Teratogenic effect in SWV mouse assessed as fetuses with neural tube deffects at 325 mg/kg, ip administered on morning of day 8 of gestation; format: toxicity, organism-based; design: dose 325 mg/kg, route intraperitoneal; details: in vivo
[7] = tested on: Mus musculus; experiment: Teratogenic effect in SWV mouse assessed as fetuses with neural tube deffects at 164 mg/kg, ip administered on morning of day 8 of gestation; format: toxicity, organism-based; design: dose 164 mg/kg, route intraperitoneal; details: in vivo
[8] = tested on: Mus musculus; experiment: Teratogenic effect in SWV mouse assessed as live fetuses at 325 mg/kg, ip administered on morning of day 8 of gestation; format: toxicity, organism-based; design: dose 325 mg/kg, route intraperitoneal; details: in vivo
[9] = tested on: Mus musculus; experiment: Teratogenic effect in SWV mouse assessed as live fetuses at 164 mg/kg, ip administered on morning of day 8 of gestation; format: toxicity, organism-based; design: dose 164 mg/kg, route intraperitoneal; details: in vivo
[10] = tested on: Mus musculus; experiment: Anticonvulsant activity in CF1 albino mouse assessed as inhibition of maximal electroshock-induced seizures at 30 mg/kg, ip after 0.5 hrs; format: functional, organism-based; design: dose 30 mg/kg
Summary of the method: (§2)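 Test compounds suspended in 0.5% methylcellulose and given ip to adult male CF no. 1 albino mice (18-25 g) at 0.01 mL/g body weight before maximal electroshock challenge.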

[11] = tested on: Mus musculus; experiment: Anticonvulsant activity in CF1 albino mouse assessed as inhibition of maximal electroshock-induced seizures at 100 mg/kg, ip after 0.5 hrs; format: functional, organism-based; design: dose 100 mg/kg; summary of the method: as §2
[12] = tested on: Mus musculus; experiment: Anticonvulsant activity in CF1 albino mouse assessed as inhibition of maximal electroshock-induced seizures at 300 mg/kg, ip after 0.5 hrs; format: functional, organism-based; design: dose 300 mg/kg; summary of the method: as §2
[13] = tested on: Mus musculus; experiment: Anticonvulsant activity in CF1 albino mouse assessed as inhibition of maximal electroshock-induced seizures at 30 mg/kg, ip after 4 hrs; format: functional, organism-based; design: dose 30 mg/kg; summary of the method: as §2
[14] = tested on: Mus musculus; experiment: Anticonvulsant activity in CF1 albino mouse assessed as inhibition of maximal electroshock-induced seizures at 100 mg/kg, ip after 4 hrs; format: functional, organism-based; design: dose 100 mg/kg; summary of the method: as §2
[15] = tested on: Mus musculus; experiment: Anticonvulsant activity in CF1 albino mouse assessed as inhibition of maximal electroshock-induced seizures at 300 mg/kg, ip after 4 hrs; format: functional, organism-based; design: dose 300 mg/kg; summary of the method: as §2
[16] = tested on: Mus musculus; experiment: Anticonvulsant activity in CF1 albino mouse assessed as inhibition of subcutaneous pentylenetetrazole-induced seizures at 300 mg/kg, ip after 4 hrs; format: functional, organism-based; design: dose 300 mg/kg; summary of the method: as §1
[17] = tested on: Mus musculus; experiment: Neurotoxicity in CF1 albino mouse assessed as motor impairment at 30 mg/kg, ip after 0.5 hrs; format: toxicity, organism-based; design: dose 30 mg/kg, route intraperitoneal; details: in vivo
[18] = tested on: Mus musculus; experiment: Neurotoxicity in CF1 albino mouse assessed as motor impairment at 100 mg/kg, ip after 0.5 hrs; format: toxicity, organism-based; design: dose 100 mg/kg, route intraperitoneal; details: in vivo
[19] = tested on: Mus musculus; experiment: Neurotoxicity in CF1 albino mouse assessed as motor impairment at 30 mg/kg, ip after 4 hrs; format: toxicity, organism-based; design: dose 30 mg/kg, route intraperitoneal; details: in vivo
[20] = tested on: Mus musculus; experiment: Neurotoxicity in CF1 albino mouse assessed as motor impairment at 100 mg/kg, ip after 4 hrs; format: toxicity, organism-based; design: dose 100 mg/kg, route intraperitoneal; details: in vivo
[21] = species on record: Rattus norvegicus; experiment: Protective index, ratio of TD50 for rat to ED50 for maximal electroshock-induced rat seizure model
[22] = tested on: Rattus norvegicus; experiment: Neurotoxicity in Sprague-Dawley rat assessed as motor impairment at 30 mg/kg, po after 0.25 to 4 hrs; details: in vivo
[23] = tested on: Rattus norvegicus; experiment: Anticonvulsant activity in po dosed rat assessed as inhibition of maximal electroshock-induced seizures
[24] = tested on: Rattus norvegicus; experiment: Anticonvulsant activity in Sprague-Dawley rat assessed as inhibition of maximal electroshock-induced seizures at 30 mg/kg, po after 1 hr
[25] = tested on: Rattus norvegicus; experiment: Anticonvulsant activity in Sprague-Dawley rat assessed as inhibition of maximal electroshock-induced seizures at 30 mg/kg, po after 4 hrs
[26] = tested on: Rattus norvegicus; experiment: Anticonvulsant activity in Sprague-Dawley rat assessed as inhibition of maximal electroshock-induced seizures at 30 mg/kg, po after 30 mins
[27] = tested on: Rattus norvegicus; experiment: Anticonvulsant activity in Sprague-Dawley rat assessed as inhibition of maximal electroshock-induced seizures at 30 mg/kg, po after 15 mins
[28] = tested on: Mus musculus; experiment: Anticonvulsant activity in CF1 albino mouse assessed as inhibition of subcutaneous pentylenetetrazole-induced seizures at 100 mg/kg, ip after 0.5 hrs; format: functional, organism-based; design: dose 100 mg/kg; summary of the method: as §1
[29] = tested on: Mus musculus; experiment: Anticonvulsant activity in CF1 albino mouse assessed as inhibition of subcutaneous pentylenetetrazole-induced seizures at 300 mg/kg, ip after 0.5 hrs; format: functional, organism-based; design: dose 300 mg/kg; summary of the method: as §1
[30] = tested on: Mus musculus; experiment: Neurotoxicity in CF1 albino mouse assessed as motor impairment at 300 mg/kg, ip after 0.5 hrs; format: toxicity, organism-based; design: dose 300 mg/kg, route intraperitoneal; details: in vivo
[31] = tested on: Mus musculus; experiment: Neurotoxicity in CF1 albino mouse assessed as motor impairment at 300 mg/kg, ip after 4 hrs; format: toxicity, organism-based; design: dose 300 mg/kg, route intraperitoneal; details: in vivo

| Compound | Activity [1] | Activity [2] | Activity [3] | Activity [4] [%] | Activity [5] [%] | Activity [6] [%] | Activity [8] [%] | Activity [9] [%] | Activity [10] | Activity [11] | Activity [12] | Activity [13] | Activity [15] | Activity [16] | Activity [17] | Activity [18] | Activity [19] | Activity [20] | Ratio TD50/ED50 [21] | Activity [22] | other results |
| --- | --- | --- | --- | --- | --- | --- | --- | --- | --- | --- | --- | --- | --- | --- | --- | --- | --- | --- | --- | --- | --- |
| CCCCC(CC)C(=O)Nc1ccc(S(N)(=O)=O)cc1 (stereo not given) | inactive | inactive | inactive | 74.2 | 19.2 | 14.7 | 25.8 | 80.8 | inactive | Active | Active | inactive | Active | inactive | Non-toxic | Non-toxic | Non-toxic | Non-toxic | >21 | Non-toxic | Activity [7]: 5.2%; Activity [14]: Active; ED50 [23]: 23.9 mg/kg; Activity [24]: Active; Activity [25]: Active; Activity [26]: inactive; Activity [27]: inactive |
| CCCC(C(=O)Nc1ccc(S(N)(=O)=O)cc1)C(C)C (stereo not given) | inactive | inactive | inactive | 35.4 | 10.3 | 2 | 64.6 | 100 | inactive | inactive | Active | inactive | Active | inactive | Non-toxic | Non-toxic | Non-toxic | Non-toxic | >12 | Non-toxic | Activity [28]: inactive; Activity [29]: inactive; Activity [30]: Non-toxic; Activity [31]: Non-toxic; ED50 [23]: 41.5 mg/kg; Activity [24]: Active; Activity [26]: inactive; Activity [27]: inactive |
